Measured values as given in ChEMBL document CHEMBL1773023, “Potent and selective phosphopeptide mimetic prodrugs targeted to the Src homology 2 (SH2) domain of signal transducer and activator of transcription 3” (J Med Chem, 2011).
The source made the active and inactive calls. The rule behind the calls is not given here.

How the values were obtained:
[1] = target: T1, Signal transducer and activator of transcription 3 (Homo sapiens, UniProt P40763); assay: Inhibition of SH2 domain of Stat3 constitutive phosphorylation at Tyr705 in human MDA-MB-468 cells at 5 uM after 2 hrs by Western blotting; type: cell-based
T1 sequence (P40763 whole entry, the tested form may be a part): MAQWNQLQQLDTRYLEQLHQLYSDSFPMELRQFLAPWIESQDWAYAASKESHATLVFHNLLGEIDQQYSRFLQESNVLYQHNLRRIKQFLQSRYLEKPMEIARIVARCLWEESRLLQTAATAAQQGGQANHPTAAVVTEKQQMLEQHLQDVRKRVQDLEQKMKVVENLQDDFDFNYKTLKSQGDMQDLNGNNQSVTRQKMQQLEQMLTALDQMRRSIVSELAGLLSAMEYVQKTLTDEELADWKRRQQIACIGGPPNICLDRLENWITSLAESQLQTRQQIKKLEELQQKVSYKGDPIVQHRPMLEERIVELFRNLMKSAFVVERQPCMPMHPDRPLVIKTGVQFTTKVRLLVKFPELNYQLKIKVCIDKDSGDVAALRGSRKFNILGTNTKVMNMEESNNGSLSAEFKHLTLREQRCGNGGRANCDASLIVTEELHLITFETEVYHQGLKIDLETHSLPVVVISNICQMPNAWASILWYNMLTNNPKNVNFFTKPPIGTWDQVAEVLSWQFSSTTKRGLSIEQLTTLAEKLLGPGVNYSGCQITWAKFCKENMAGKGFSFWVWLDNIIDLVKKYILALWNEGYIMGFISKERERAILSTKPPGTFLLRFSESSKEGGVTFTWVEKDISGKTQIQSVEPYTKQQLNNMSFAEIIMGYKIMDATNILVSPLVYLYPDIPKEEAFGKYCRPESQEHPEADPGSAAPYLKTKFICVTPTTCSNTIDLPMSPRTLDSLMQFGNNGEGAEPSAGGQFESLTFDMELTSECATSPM
Procedure, shortened: (§1)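 MDA-MB-468 cells (4×10^5/well, DMEM 10% FCS, overnight) given prodrug from freshly made 10 mM DMSO stock for 2 h. Lysates in Hepes pH 7.4 Triton buffer with phosphatase/protease inhibitors; 12 μg protein on 8% SDS-PAGE, PVDF, probed for pStat3 Y705 by ECL, then stripped and reprobed for total Stat3.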

MDA-MB-468 [2] = assay: Cytotoxicity against human MDA-MB-468 cells up to 50 uM after 72 hrs by SRB assay; type: functional, cell-based
[3] = target: T1, Signal transducer and activator of transcription 3; assay: Inhibition of SH2 domain of Stat3 constitutive phosphorylation at Tyr705 in human MDA-MB-468 cells at 25 uM after 2 hrs by Western blotting; type: cell-based; procedure, shortened: as §1
HCC827 = assay: Cytotoxicity against human HCC827 cells up to 50 uM after 72 hrs by SRB assay; type: functional, cell-based
Procedure, shortened: (§2)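 Cancer cell lines (MCF-7, SKOV3-ip, HCC-827) dosed daily with prodrug for three days; viability by SRB assay.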

SKOV3ip = assay: Cytotoxicity against human SKOV3ip cells up to 50 uM after 72 hrs by SRB assay; type: functional, cell-based; procedure, shortened: as §2
MCF7 = assay: Cytotoxicity against human MCF7 cells up to 50 uM after 72 hrs by SRB assay; type: functional, cell-based; procedure, shortened: as §2
MeWo = assay: Cytotoxicity against human MeWo cells assessed as cell growth inhibition at 5 to 10 uM after 72 hrs by MTT assay; type: functional
Procedure, shortened: (§3)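 Cell lines with constitutive Stat3 phosphorylation (melanoma, NSCLC) exposed to prodrug at 5–10 μM. Percent growth inhibition recorded.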

A549 = assay: Cytotoxicity against human A549 cells assessed as cell growth inhibition at 5 to 10 uM after 72 hrs by MTT assay; type: functional; procedure, shortened: as §3
[4] = Cytotoxicity against human NCI-H1819 cells assessed as cell growth inhibition at 5 to 10 uM after 72 hrs by MTT assay; type: functional; procedure, shortened: as §3
[5] = target: T1, Signal transducer and activator of transcription 3; assay: Inhibition of SH2 domain of Stat3 constitutive phosphorylation at Tyr705 in human MDA-MB-468 cells at 5 uM after 8 hrs by Western blotting; type: cell-based
Procedure, shortened: (§4)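 MDA-MB-468 cells given a single 5 μM prodrug dose and harvested at set times; pTyr705 and total Stat3 by Western blot of 12 μg lysate protein on 8% SDS-PAGE.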

[6] = target: RAC-alpha serine/threonine-protein kinase (Homo sapiens) (UniProt P31749); assay: Inhibition of EGF-induced Akt phosphorylation at Ser473 in human MDA-MB-468 cells at 5 uM treated 1.5 hrs before EGF challenge measured after 30 mins by Western blotting; type: cell-based
RAC-alpha serine/threonine-protein kinase (Homo sapiens), sequence (P31749 whole entry): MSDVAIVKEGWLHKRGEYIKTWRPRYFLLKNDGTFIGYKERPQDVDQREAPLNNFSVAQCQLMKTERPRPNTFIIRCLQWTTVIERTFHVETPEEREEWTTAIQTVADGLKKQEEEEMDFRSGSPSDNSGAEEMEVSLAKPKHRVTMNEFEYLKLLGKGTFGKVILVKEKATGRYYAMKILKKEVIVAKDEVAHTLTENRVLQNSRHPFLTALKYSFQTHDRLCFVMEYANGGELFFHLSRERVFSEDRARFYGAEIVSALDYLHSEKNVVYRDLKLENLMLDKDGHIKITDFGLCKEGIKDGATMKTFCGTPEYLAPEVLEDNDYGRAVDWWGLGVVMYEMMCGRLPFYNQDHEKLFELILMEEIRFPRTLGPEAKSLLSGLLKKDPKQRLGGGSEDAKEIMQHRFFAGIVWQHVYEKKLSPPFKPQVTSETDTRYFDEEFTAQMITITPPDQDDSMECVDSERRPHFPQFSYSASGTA
Procedure, shortened: (§5)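 MDA-MB-468 cells pretreated 1.5 h with prodrug (5 μM), then EGF 100 ng/mL for 30 min; lysates split onto three PVDF blots probed for phospho/total Stat3, pSer473/total Akt, and phospho/total Stat5.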

[7] = target: T1, Signal transducer and activator of transcription 3; assay: Inhibition of SH2 domain of Stat3 constitutive phosphorylation at Tyr705 in human MDA-MB-468 cells at 5 uM after 30 mins by Western blotting; type: cell-based; procedure, shortened: as §4
[8] = target: Focal adhesion kinase 1 (Homo sapiens) (UniProt Q05397); assay: Inhibition of constitutive FAK phosphorylation at Tyr861 in human MDA-MB-468 cells at 5 uM measured after 2 hrs by Western blotting
Focal adhesion kinase 1 (Homo sapiens), sequence (Q05397 2-1052 limits assumed): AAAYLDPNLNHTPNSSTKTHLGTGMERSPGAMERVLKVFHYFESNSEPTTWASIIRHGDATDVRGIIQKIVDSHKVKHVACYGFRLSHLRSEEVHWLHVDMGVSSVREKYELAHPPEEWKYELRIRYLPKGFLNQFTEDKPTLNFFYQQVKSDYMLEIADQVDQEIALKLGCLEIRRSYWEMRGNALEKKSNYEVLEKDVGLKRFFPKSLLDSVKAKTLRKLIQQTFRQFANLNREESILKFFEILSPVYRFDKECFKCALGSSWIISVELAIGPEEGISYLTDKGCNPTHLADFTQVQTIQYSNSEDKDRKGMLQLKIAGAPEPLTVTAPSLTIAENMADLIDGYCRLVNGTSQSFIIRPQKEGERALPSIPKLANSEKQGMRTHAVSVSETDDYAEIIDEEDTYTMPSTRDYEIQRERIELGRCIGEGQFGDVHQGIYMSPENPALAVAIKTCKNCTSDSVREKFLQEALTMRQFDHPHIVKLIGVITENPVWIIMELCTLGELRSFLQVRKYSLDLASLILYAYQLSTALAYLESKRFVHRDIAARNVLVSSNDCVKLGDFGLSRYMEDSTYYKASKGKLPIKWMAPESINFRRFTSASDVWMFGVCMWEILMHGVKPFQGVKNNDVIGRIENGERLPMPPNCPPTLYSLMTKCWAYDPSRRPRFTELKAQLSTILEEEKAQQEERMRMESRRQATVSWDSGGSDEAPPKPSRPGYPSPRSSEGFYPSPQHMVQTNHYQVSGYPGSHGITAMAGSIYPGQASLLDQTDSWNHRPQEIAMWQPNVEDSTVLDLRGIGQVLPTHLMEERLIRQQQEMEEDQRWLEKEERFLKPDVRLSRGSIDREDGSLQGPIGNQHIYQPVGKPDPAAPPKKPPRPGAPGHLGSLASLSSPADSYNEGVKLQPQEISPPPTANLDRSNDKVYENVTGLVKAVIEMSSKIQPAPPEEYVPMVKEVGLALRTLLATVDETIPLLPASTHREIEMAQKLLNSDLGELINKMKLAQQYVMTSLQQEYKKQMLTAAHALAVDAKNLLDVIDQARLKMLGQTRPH

[9] = target: T2, Signal transducer and activator of transcription 1-alpha/beta (Homo sapiens) (UniProt P42224); assay: Inhibition of IFN-gamma-induced Stat1 phosphorylation at Tyr701 in human MDA-MB-468 cells treated 1.5 hrs before IFN-gamma challenge measured after 30 mins by Western blotting; type: cell-based
T2 sequence (whole entry): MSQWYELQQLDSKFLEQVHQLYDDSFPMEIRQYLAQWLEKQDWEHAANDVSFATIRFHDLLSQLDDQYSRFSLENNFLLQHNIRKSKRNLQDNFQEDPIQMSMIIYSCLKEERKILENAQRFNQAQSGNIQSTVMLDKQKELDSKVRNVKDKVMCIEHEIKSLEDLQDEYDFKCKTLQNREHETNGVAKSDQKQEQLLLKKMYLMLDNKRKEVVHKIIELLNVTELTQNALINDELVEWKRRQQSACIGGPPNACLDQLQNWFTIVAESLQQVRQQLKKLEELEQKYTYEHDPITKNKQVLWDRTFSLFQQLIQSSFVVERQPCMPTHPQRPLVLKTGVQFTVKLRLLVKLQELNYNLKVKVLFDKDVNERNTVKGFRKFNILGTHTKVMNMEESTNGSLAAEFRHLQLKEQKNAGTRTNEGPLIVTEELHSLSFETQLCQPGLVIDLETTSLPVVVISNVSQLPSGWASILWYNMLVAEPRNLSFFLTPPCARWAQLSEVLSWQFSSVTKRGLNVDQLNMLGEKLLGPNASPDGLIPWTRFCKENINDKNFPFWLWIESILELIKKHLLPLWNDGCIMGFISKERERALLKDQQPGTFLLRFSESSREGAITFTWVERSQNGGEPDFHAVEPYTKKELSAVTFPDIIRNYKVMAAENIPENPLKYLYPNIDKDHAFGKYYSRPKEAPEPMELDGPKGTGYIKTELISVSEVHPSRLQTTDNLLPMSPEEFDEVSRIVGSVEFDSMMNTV
Procedure, shortened: (§6)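 MDA-MB-468 cells exposed to rising prodrug concentrations for 1.5 h, then interferon γ 25 ng/mL for 30 min; Western blot for pTyr701 and total Stat1.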

[10] = Cytotoxicity against human NCI-H528 cells assessed as cell growth inhibition at 5 to 10 uM after 72 hrs by MTT assay; type: functional; procedure, shortened: as §3
NCI-H520 = assay: Cytotoxicity against human NCI-H520 cells assessed as cell growth inhibition at 5 to 10 uM after 72 hrs by MTT assay; type: functional; procedure, shortened: as §3
[11] = target: T2, Signal transducer and activator of transcription 1-alpha/beta (Homo sapiens); assay: Inhibition of IFN-gamma-induced Stat1 phosphorylation at Tyr701 in human MDA-MB-468 cells at 5 uM treated 1.5 hrs before IFN-gamma challenge measured after 30 mins by Western blotting; type: cell-based; procedure, shortened: as §6
[12] = target: T1, Signal transducer and activator of transcription 3; assay: Inhibition of SH2 domain of Stat3 constitutive phosphorylation at Tyr705 in human MDA-MB-468 cells at 5 uM after 4 hrs by Western blotting; type: cell-based; procedure, shortened: as §4
[13] = Cytotoxicity against human H1299 cells assessed as cell growth inhibition at 5 to 10 uM after 72 hrs by MTT assay; type: functional, NCI-H1299; procedure, shortened: as §3
[14] = target: T1, Signal transducer and activator of transcription 3; assay: Inhibition of SH2 domain of Stat3 constitutive phosphorylation at Tyr705 in human MDA-MB-468 cells at 5 uM after 16 hrs by Western blotting; type: cell-based; procedure, shortened: as §4
[15] = target: T1, Signal transducer and activator of transcription 3; assay: Inhibition of SH2 domain of Stat3 constitutive phosphorylation at Tyr705 in human MDA-MB-468 cells at 0.5 uM after 2 hrs by Western blotting; type: cell-based; procedure, shortened: as §1
A-375 = assay: Cytotoxicity against human A375 cells assessed as cell growth inhibition at 5 to 10 uM after 72 hrs by MTT assay; type: functional; procedure, shortened: as §3
[16] = target: T1, Signal transducer and activator of transcription 3; assay: Inhibition of EGF-induced SH2 domain of Stat3 phosphorylation at Tyr705 in human MDA-MB-468 cells at 5 uM treated 1.5 hrs before EGF challenge measured after 30 mins by Western blotting; type: cell-based; procedure, shortened: as §5
MDA-MB-468 [17] = assay: Selectivity ratio of inhibition of IFNgamma-induced Stat1 phosphorylation at Tyr701 to inhibition of EGF-induced SH2 domain of Stat3 phosphorylation at Tyr705 in human MDA-MB-468 cells; type: cell-based
[18] = target: T3, Signal transducer and activator of transcription 5A (Homo sapiens) (UniProt P42229); assay: Inhibition of EGF-induced SH2 domain of Stat5 phosphorylation at Tyr694 in human MDA-MB-468 cells at 5 uM treated 1.5 hrs before EGF challenge measured after 30 mins by Western blotting; type: cell-based; procedure, shortened: as §5
T3 sequence (whole entry): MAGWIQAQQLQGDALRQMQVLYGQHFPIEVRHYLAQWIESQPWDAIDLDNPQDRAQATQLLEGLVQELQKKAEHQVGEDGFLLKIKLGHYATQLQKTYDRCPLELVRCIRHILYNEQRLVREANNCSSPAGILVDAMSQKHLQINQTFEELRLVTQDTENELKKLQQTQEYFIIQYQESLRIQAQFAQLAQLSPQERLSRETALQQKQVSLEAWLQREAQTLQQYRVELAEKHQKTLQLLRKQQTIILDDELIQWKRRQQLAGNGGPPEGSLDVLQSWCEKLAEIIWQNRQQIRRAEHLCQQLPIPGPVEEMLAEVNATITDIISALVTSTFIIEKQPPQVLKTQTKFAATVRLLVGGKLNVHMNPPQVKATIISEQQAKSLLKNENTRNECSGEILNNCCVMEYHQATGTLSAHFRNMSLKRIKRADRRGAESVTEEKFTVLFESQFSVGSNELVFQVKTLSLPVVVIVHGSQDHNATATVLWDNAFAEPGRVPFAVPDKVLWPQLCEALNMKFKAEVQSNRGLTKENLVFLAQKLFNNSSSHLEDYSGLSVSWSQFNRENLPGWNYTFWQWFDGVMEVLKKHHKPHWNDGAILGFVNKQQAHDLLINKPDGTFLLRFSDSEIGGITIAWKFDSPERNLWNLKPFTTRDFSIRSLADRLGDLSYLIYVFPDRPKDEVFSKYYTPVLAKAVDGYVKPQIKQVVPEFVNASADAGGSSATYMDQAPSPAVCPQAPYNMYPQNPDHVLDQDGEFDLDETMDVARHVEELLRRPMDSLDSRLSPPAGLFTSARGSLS

MDA-MB-468 [19] = assay: Cytotoxicity against human MDA-MB-468 cells after 72 hrs by MTT assay; type: functional, cell-based; settings: MDA-MB-468, 72 h
Procedure, shortened: (§7)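 MDA-MB-468 cells in DMEM/10% FBS, 1500 cells/well in triplicate; medium changed next day. Prodrug stock 10 mM in ethanol, diluted into wells (ethanol <1% final); single dose or daily re-addition at 24 and 48 h in same medium. MTT read-out at 72 h; assays run three times.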

MDA-MB-468 [20] = assay: Cytotoxicity against human MDA-MB-468 cells assessed as cell growth inhibition at 10 to 15 uM after 72 hrs by MTT assay; type: functional, cell-based; procedure, shortened: as §7

CCCC[C@H](NC(=O)/C=C(\C)c1ccc(C(F)(F)P(=O)(OCOC(=O)C(C)(C)C)OCOC(=O)C(C)(C)C)cc1)C(=O)N1CC2CC2C1C(=O)NCCNC(N)=O (mixture of isomers)
inhibition [1]: Active

CCOP(=O)(OCC)C(F)(F)c1ccc(/C(C)=C/C(=O)N[C@H]2CCc3cccc4c3N(C2=O)[C@H](C(=O)N[C@H](C)CCC(N)=O)C4)cc1
growth inhibition (GI) (MDA-MB-468 [2]): inactive
inhibition [3]: inactive
growth inhibition (GI) (HCC827): inactive
growth inhibition (GI) (SKOV3ip): inactive
growth inhibition (GI) (MCF7): inactive

CCCC[C@H](NC(=O)/C=C(\C)c1ccc(C(F)(F)P(=O)(OCOC(=O)C(C)(C)C)OCOC(=O)C(C)(C)C)cc1)C(=O)N1C[C@H]2C[C@H]2[C@H]1C(=O)N[C@@H](CCC(N)=O)C(C)OCc1ccccc1 (some centres not stated)
growth inhibition (GI) (MeWo): <20%
growth inhibition (GI) (A549): <20%
growth inhibition (GI) [4]: <20%
inhibition [5]: Active
inhibition [6]: inactive
inhibition [7]: Active
inhibition [8]: inactive
inhibition [9]: Dose-dependent effect
growth inhibition (GI) [10]: <20%
growth inhibition (GI) (NCI-H520): <20%
inhibition [11]: Active
inhibition [12]: Active
growth inhibition (GI) [13]: <20%
inhibition [14]: inactive
inhibition [15]: Active
growth inhibition (GI) (A-375): <20%
inhibition [16]: Active
Ratio (MDA-MB-468 [17]): 10
inhibition [18]: inactive

CCCC[C@H](NC(=O)/C=C(\C)c1ccc(C(F)(F)P(=O)(OCOC(=O)C(C)(C)C)OCOC(=O)C(C)(C)C)cc1)C(=O)N1C[C@H]2C[C@H]2[C@H]1C(=O)N[C@H](C)CCC(N)=O
inhibition [5]: Active
inhibition [6]: inactive
inhibition [7]: Active
inhibition [8]: inactive
inhibition [9]: Dose-dependent effect
inhibition [11]: Active
inhibition [12]: Active
inhibition [14]: inactive
IC50 (MDA-MB-468 [19]): 30 µM
inhibition [15]: Active
inhibition [16]: Active
Ratio (MDA-MB-468 [17]): 10
inhibition [18]: inactive

CCCC[C@H](NC(=O)/C=C(\C)c1ccc(C(F)(F)P(=O)(OCOC(=O)C(C)(C)C)OCOC(=O)C(C)(C)C)cc1)C(=O)N1C[C@@H]2C[C@@H]2[C@@H]1C(=O)N[C@H](C)CCC(N)=O
inhibition [3]: Active
IC50 (MDA-MB-468 [19]): 30 µM

CCCC[C@H](NC(=O)/C=C(\C)c1ccc(C(F)(F)P(=O)(OCOC(=O)C(C)(C)C)OCOC(=O)C(C)(C)C)cc1)C(=O)N1C[C@@H]2C[C@@H]2[C@@H]1C(=O)N[C@@H](CCC(N)=O)C(C)OCc1ccccc1 (some centres not stated)
inhibition [3]: inactive
growth inhibition (GI) (MDA-MB-468 [20]): Active
